This is an account of results in ChEMBL document CHEMBL5042523, “Novel Macrocyclic Peptidomimetics Targeting the Polo-Box Domain of Polo-Like Kinase 1” (J Med Chem, 2022).

Active and inactive are the calls of the source. No cut-off for these calls is given here. Where a SMILES comes first, the peptide text is derived from it. [ ]: non-standard residue; d: D form. pT = C[C@@H](OP(=O)(O)O)[C@H](N)C(=O)O

Data set [1] in a line: Drug uptake in Wistar rat administered iv measured after 5 to 30 mins by PET imaging analysis. It counts as ADME, organism-based. Conditions: in vivo, time 5-30 min.
Data set [2] deals with Serine/threonine-protein kinase PLK2 (Homo sapiens) (UniProt Q9NYY3). In words: Binding affinity to PlK2-PBD (unknown origin) using 5-carboxyfluorescein-Ahx-GPMQTS-pT-PKNG as substrate measured after 30 min by fluorescence polarization assay. Summed up:
(§1)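 Competitive fluorescence polarization. E. coli-purified PBD used at its EC85 with 10 nM (final) 5-carboxyfluorescein-labelled phosphopeptide: GPMQTS-pT-PKNG probe for Plk2, GPLATS-pT-PKNG probe for Plk3. Buffer was 10 mM Tris-Cl pH 8.0, 1 mM EDTA, 50 mM NaCl, 0.01% NP-40, with test peptide over a concentration range. Polarization read 30 min after mixing. Three independent experiments.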

Data set [3] concerns the target Serine/threonine-protein kinase PLK3 (Homo sapiens) (UniProt Q9H4B4). In words: Binding affinity to PlK3-PBD (unknown origin) using 5-carboxyfluorescein-Ahx-GPLATS-pT-PKNG as substrate measured after 30 min by fluorescence polarization assay. The method, boiled down: as §1
(In general: In fluorescence polarisation assays a small probe gives low polarisation when free and higher when bound to something large.)

The subject of a further data set is HeLa. In words: Antiproliferative activity against human HeLa cell assessed as viable cells measured after 2 days by MTS assay. The format is functional, cell-based. Conditions: time 2.0 day. The method, boiled down:
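HeLa cells, asynchronously growing, seeded at 2000 cells/100 μL in triplicate. Compound added for 24 h, then medium replaced and compound given for another 24 h (48 h continuous). MTS reagent added for 1–4 h at 37 °C, 5% CO2. Absorbance read at 490 nm. Three independent experiments, mean relative signal with s.d.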
For orientation: Tetrazolium dyes change colour on reduction, which living cells bring about.

Chain of Serine/threonine-protein kinase PLK2 (Homo sapiens) (Q9NYY3 whole entry, looked up): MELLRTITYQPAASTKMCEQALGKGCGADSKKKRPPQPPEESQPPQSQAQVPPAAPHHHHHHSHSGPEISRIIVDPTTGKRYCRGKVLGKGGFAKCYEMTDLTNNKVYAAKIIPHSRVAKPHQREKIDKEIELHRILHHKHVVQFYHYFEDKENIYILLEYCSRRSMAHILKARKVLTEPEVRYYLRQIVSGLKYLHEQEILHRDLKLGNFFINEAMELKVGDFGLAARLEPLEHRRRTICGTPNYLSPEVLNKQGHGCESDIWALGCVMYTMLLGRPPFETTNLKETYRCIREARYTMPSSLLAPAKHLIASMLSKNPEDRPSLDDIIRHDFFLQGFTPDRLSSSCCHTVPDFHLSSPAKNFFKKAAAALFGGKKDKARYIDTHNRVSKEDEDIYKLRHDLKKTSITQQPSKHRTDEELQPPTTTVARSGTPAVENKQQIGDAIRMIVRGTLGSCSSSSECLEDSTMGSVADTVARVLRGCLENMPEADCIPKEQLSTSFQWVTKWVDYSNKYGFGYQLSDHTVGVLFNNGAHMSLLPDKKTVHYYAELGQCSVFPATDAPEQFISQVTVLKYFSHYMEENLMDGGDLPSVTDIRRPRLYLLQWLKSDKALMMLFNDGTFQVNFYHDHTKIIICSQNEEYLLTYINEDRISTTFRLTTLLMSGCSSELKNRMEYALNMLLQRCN
Chain of Serine/threonine-protein kinase PLK3 (Homo sapiens) (Q9H4B4 whole entry, looked up): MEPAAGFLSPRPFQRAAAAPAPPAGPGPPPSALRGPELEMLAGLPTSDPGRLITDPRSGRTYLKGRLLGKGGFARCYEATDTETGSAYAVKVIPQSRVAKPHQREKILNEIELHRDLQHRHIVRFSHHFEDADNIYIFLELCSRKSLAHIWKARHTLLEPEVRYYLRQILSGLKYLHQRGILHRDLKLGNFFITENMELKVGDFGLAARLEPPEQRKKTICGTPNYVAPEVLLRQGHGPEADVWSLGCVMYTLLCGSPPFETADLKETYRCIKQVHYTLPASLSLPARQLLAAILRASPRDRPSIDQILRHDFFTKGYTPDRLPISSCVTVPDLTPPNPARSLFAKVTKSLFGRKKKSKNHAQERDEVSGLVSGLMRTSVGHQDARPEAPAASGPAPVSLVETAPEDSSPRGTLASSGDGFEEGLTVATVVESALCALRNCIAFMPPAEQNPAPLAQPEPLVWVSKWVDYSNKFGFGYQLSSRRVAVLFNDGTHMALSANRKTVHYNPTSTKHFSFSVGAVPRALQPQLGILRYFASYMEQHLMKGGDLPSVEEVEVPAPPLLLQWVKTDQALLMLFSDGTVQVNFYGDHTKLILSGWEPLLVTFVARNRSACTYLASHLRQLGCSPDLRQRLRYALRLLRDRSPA

For the compound `COC(=O)[C@H](CC(C)C)NC(=O)[C@@H]1CCCN1C(=O)[C@@H](NC(=O)[C@H](CO)NC(=O)[C@H](CCC(N)=O)NC(=O)[C@H](CCSC)NC(=O)[C@@H]1CCCN1)[C@@H](C)OP(=O)(O)O` (H-PMQS[pT]PL-OMe), the Drug uptake result in data set [1] is reported as “Not Active”.

Turning to `COC(=O)[C@H](CC(C)C)NC(=O)[C@@H]1CC[C@H]2OCCNC(=O)CC[C@H](NC(=O)c3cc(OCC(C)C)cc(OCC(C)C)c3)C(=O)N[C@@H](CO)C(=O)N[C@@H]([C@@H](C)OP(=O)(O)O)C(=O)N21`, the result in data set [2] and in data set [3] was inactive. Also, in the data set with HeLa, the result was Active.
